Test results published in ChEMBL document CHEMBL4118259, “Synthesis of sulfadiazinyl acyl/aryl thiourea derivatives as calf intestinal alkaline phosphatase inhibitors, pharmacokinetic properties, lead optimization, Lineweaver-Burk plot evaluation and binding analysis” (Bioorg Med Chem, 2018).
Activity calls are given as the source filed them. No cut-off for these calls is given here.

Test: Antioxidant activity assessed as DPPH radical scavenging activity at 100 ug/ml measured after 30 mins
Type: functional
How it was run: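 DPPH radical scavenging with compounds at 100 µg/mL; mixture incubated at room temperature for 30 min, absorbance read at 517 nm; ascorbic acid as reference inhibitor; percentage activity given as mean ± SEM.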

SMILES | Activity
O=C(NC(=S)Nc1ccc(S(=O)(=O)Nc2ncccn2)cc1)c1ccc(Cl)cc1 | inactive
O=C(NC(=S)Nc1ccc(S(=O)(=O)Nc2ncccn2)cc1)c1cc([N+](=O)[O-])cc([N+](=O)[O-])c1 | Active
COc1ccc(C(=O)NC(=S)Nc2ccc(S(=O)(=O)Nc3ncccn3)cc2)cc1 | inactive
CC(=O)NC(=S)Nc1ccc(S(=O)(=O)Nc2ncccn2)cc1 | inactive
O=C(NC(=S)Nc1ccc(S(=O)(=O)Nc2ncccn2)cc1)c1ccc(F)cc1 | inactive
O=C(NC(=S)Nc1ccc(S(=O)(=O)Nc2ncccn2)cc1)c1ccc(Cl)cc1Cl | Active
O=C1O[C@H]([C@@H](O)CO)C(O)=C1O | Active
O=C(NC(=S)Nc1ccc(S(=O)(=O)Nc2ncccn2)cc1)c1ccccc1Cl | inactive
CCCCCCCC(=O)NC(=S)Nc1ccc(S(=O)(=O)Nc2ncccn2)cc1 | inactive
CCCC(=O)NC(=S)Nc1ccc(S(=O)(=O)Nc2ncccn2)cc1 | inactive
CCCCCCC(=O)NC(=S)Nc1ccc(S(=O)(=O)Nc2ncccn2)cc1 | inactive
